Measurements published in ChEMBL document CHEMBL5661984, “Allosteric ligands for the pharmacologically dark receptors GPR68 and GPR65” (Nature, 2015).
The source made the active and inactive calls. The calls are words filed in the database; no cut-off is given here.

Tests used:
[1] = target: T1, G-protein coupled receptor 68 (Homo sapiens, UniProt Q15743); experiment: Binding affinity to GPR68 expressed in human HEK293T cells assessed as cAMP production in presence of H+ proton by Split-luciferase based luminescence counter analysis; type: cell-based; conditions: filed as positive allosteric modulator
T1 sequence (Q15743 whole entry): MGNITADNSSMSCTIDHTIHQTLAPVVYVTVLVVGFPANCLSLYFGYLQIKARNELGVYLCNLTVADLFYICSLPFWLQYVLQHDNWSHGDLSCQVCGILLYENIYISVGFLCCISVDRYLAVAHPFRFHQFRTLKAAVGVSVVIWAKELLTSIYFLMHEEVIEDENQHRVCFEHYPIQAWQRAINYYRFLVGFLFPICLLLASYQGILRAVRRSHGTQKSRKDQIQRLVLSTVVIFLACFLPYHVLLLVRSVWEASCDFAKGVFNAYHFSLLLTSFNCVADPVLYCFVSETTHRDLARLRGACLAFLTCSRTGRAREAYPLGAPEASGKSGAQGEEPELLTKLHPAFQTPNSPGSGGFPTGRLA
Procedure, shortened: (§1)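 Proton concentration-response of GPR68 (wild type or E160A/K/Q, R189L/M, H269F mutants) in transiently transfected HEK293-T cells. Read-out: GloSensor cAMP, with luciferin loading 90 min at 37°C at pH 8.4. Run with and without increasing modulator concentrations; 20 min at room temperature before luminescence. Proton KA fixed to the proton EC50 without modulator. KB, τA, α, β fitted globally with an operational allosteric model. n=4.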

[2] = target: T2, G-protein coupled receptor 65 (Homo sapiens, UniProt Q8IYL9); experiment: Antagonist activity against GPR65 (unknown origin) transfected in human HEK293T cells incubated for 15 mins by luminescence counter analysis; type: functional, cell-based; conditions: for Activity: filed as antagonist
T2 sequence (Q8IYL9 whole entry): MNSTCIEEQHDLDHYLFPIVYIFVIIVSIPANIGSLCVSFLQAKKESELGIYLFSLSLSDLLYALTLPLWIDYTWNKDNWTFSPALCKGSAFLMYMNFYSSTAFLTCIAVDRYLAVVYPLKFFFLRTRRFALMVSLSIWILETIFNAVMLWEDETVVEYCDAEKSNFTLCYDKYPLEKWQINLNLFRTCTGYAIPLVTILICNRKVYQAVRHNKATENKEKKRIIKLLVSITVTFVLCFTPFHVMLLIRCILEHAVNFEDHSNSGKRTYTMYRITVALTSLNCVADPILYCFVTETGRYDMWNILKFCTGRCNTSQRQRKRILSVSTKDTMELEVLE
Procedure, shortened: (§2)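 GloSensor split-luciferase cAMP assay. HEK293-T cells transiently co-transfected with GPR65 (wild type or the D153A, R187L, F242A or Y272A mutant) and GloSensor 7A reporter. Cells plated in DMEM with 1% dialyzed FBS for at least 6 h, then loaded with luciferin (4 mM, in drug buffer pH 8.4) for 90 min at 37°C. Compounds added at set pH in HBSS with 10 mM HEPES/10 mM MES, with TAPS for higher pH. Luminescence read after about 20 min at room temperature. Data normalized to buffer basal and fitted to a 4-parameter logistic.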

[3] = target: T1, G-protein coupled receptor 68; experiment: Positive allosteric modulator activity at GPR68 expressed in human HEK293T cells assessed as cAMP production in presence of H+ proton by Split-luciferase based luminescence counter analysis (reference value: 26.4 to 43.8 %); type: functional, cell-based; procedure, shortened: as §1
[4] = target: T1, G-protein coupled receptor 68; experiment: Positive allosteric modulator activity at GPR68 expressed in human HEK293T cells assessed as cAMP production in presence of H+ proton by Split-luciferase based luminescence counter analysis (reference value: 6.53 to 6.72); type: functional, cell-based
[5] = target: C-X-C chemokine receptor type 4 (Homo sapiens) (UniProt P61073); experiment: Antagonist activity against CXCR4 receptor (unknown origin) transfected in human HEK293T cells at 10 uM incubated for 15 mins in presence of AMD3100 by luminescence counter analysis; type: functional, cell-based
Sequence of C-X-C chemokine receptor type 4 (Homo sapiens) (P61073 whole entry): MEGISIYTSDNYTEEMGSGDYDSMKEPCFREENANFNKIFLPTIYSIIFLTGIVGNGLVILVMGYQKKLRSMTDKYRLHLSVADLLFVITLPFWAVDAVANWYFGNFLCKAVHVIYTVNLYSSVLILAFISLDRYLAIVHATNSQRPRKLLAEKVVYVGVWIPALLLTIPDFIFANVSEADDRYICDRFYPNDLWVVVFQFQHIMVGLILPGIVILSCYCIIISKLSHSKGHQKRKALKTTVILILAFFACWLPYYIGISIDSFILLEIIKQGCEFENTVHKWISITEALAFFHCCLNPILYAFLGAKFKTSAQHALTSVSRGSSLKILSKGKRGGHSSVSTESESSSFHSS
Procedure, shortened: (§3)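 HEK293-T cells transiently transfected with CXCR4 and the GloSensor cAMP reporter, plated in DMEM with 1% dialyzed FBS. Test compound at 10 μM in 20 mM HEPES/HBSS, pH 7.4, 15 min at room temperature. Agonist mode: luciferin (4 mM final) plus 200 nM isoproterenol added, 20 min. Antagonist mode: compound 10 min, then reference agonist at EC80 for 10 min, then luciferin/isoproterenol. Luminescence read. CXCL12 (1 or 3 μM) is the agonist control and AMD3100 (10 μM) the antagonist control. n=2.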

[6] = target: C-X-C chemokine receptor type 4 (Homo sapiens) (UniProt P61073); experiment: Agonist activity against CXCR4 receptor (unknown origin) transfected in human HEK293T cells at 10 uM incubated for 15 mins in presence of CXCL12 by luminescence counter analysis; type: functional, cell-based; procedure, shortened: as §3
[7] = target: T1, G-protein coupled receptor 68; experiment: Positive allosteric modulator activity at GPR68 expressed in human HEK293T cells assessed as proton-mediated calcium release at 10 uM incubated for 10 mins by Fluo-4 Direct calcium dye based FLIPR assay (reference value: 1.30 %); type: functional, cell-based
[8] = Positive allosteric modulator activity at GPR68 E160Q mutant transfected in human HEK293T cells assessed as proton-mediated calcium release at 10 uM incubated for 10 mins by Fluo-4 Direct calcium dye based FLIPR assay (reference value: 1.25 +/- 0.01 %); conditions: HEK-293T, condition central nervous system disease
[9] = Positive allosteric modulator activity at GPR68 E160Q mutant transfected in human HEK293T cells assessed as proton-mediated calcium release at 10 uM incubated for 10 mins by Fluo-4 Direct calcium dye based FLIPR assay (reference value: 6.86 +/- 0.04); type: cell-based; conditions: HEK-293T
[10] = Positive allosteric modulator activity at GPR68 R189M mutant transfected in human HEK293T cells assessed as proton-mediated calcium release at 10 uM incubated for 10 mins by Fluo-4 Direct calcium dye based FLIPR assay (reference value: 1.43 +/- 0.01 %); conditions: HEK-293T, condition central nervous system disease
[11] = Positive allosteric modulator activity at GPR68 E160K mutant transfected in human HEK293T cells assessed as proton-mediated calcium release at 10 uM incubated for 10 mins by Fluo-4 Direct calcium dye based FLIPR assay (reference value: 1.38 +/- 0.01 %); conditions: HEK-293T, condition central nervous system disease
[12] = Positive allosteric modulator activity at GPR68 R189L mutant transfected in human HEK293T cells assessed as proton-mediated calcium release at 10 uM incubated for 10 mins by Fluo-4 Direct calcium dye based FLIPR assay (reference value: 1.42 +/- 0.01 %); conditions: HEK-293T, condition central nervous system disease
[13] = Positive allosteric modulator activity at GPR68 H269F mutant transfected in human HEK293T cells assessed as proton-mediated calcium release at 10 uM incubated for 10 mins by Fluo-4 Direct calcium dye based FLIPR assay (reference value: 1.57 +/- 0.01 %); conditions: HEK-293T, condition central nervous system disease
[14] = Positive allosteric modulator activity at GPR68 R189M mutant transfected in human HEK293T cells assessed as proton-mediated calcium release at 10 uM incubated for 10 mins by Fluo-4 Direct calcium dye based FLIPR assay (reference value: 6.77 +/- 0.01); type: cell-based; conditions: HEK-293T
[15] = Positive allosteric modulator activity at GPR68 R189L mutant transfected in human HEK293T cells assessed as proton-mediated calcium release at 10 uM incubated for 10 mins by Fluo-4 Direct calcium dye based FLIPR assay (reference value: 6.85 +/- 0.02); type: cell-based; conditions: HEK-293T
[16] = Positive allosteric modulator activity at GPR68 H269F mutant transfected in human HEK293T cells assessed as proton-mediated calcium release at 10 uM incubated for 10 mins by Fluo-4 Direct calcium dye based FLIPR assay (reference value: 6.44 +/- 0.02); type: cell-based; conditions: HEK-293T
[17] = Positive allosteric modulator activity at GPR68 E160K mutant transfected in human HEK293T cells assessed as proton-mediated calcium release at 10 uM incubated for 10 mins by Fluo-4 Direct calcium dye based FLIPR assay (reference value: 6.79 +/- 0.02); type: cell-based; conditions: HEK-293T
[18] = Antagonist activity against GPR65 D153A mutant (unknown origin) transfected in human HEK293T cells incubated for 15 mins by luminescence counter analysis; type: cell-based; conditions: HEK-293T, 0.25 h; procedure, shortened: as §2
HEK293T [19] = experiment: Antagonist activity against GPR65 F242A mutant (unknown origin) transfected in human HEK293T cells incubated for 15 mins by luminescence counter analysis; type: cell-based; conditions: filed as antagonist; procedure, shortened: as §2
[20] = Antagonist activity against GPR65 D153A mutant (unknown origin) transfected in human HEK293T cells incubated for 15 mins by luminescence counter analysis relative to control; conditions: HEK-293T, 0.25 h, condition central nervous system disease; procedure, shortened: as §2
[21] = target: T2, G-protein coupled receptor 65; experiment: Antagonist activity against GPR65 (unknown origin) transfected in human HEK293T cells incubated for 15 mins by luminescence counter analysis relative to control; type: functional, cell-based; procedure, shortened: as §2
HEK293T [22] = experiment: Antagonist activity against GPR65 Y272A mutant (unknown origin) transfected in human HEK293T cells incubated for 15 mins by luminescence counter analysis; type: cell-based; conditions: filed as antagonist; procedure, shortened: as §2
[23] = target: T2, G-protein coupled receptor 65; experiment: Agonist activity against GPR65 (unknown origin) transfected in human HEK293T cells on pH 6.80 to 7.40 at 30 uM incubated for 15 mins by luminescence counter analysis; type: functional, cell-based
HEK293T [24] = experiment: Antagonist activity against GPR65 R187L mutant (unknown origin) transfected in human HEK293T cells incubated for 15 mins by luminescence counter analysis; type: cell-based; conditions: filed as antagonist; procedure, shortened: as §2
[25] = filed as positive allosteric modulator

## Nc1nc(NCc2ccccc2F)nc(-c2cc(F)c(F)cc2N)n1
[1]
  pKb: 4.93

## O=C1CCc2cc(-c3csc(NC(=O)c4ccc(-c5ccccc5F)o4)n3)ccc2N1
[2]
  Activity: Active

## Nc1nc(NCc2cc[nH]n2)nc(-c2ccccc2CO)n1
[1]
  pKb: 5.17

## Cc1ccc(-c2nc(N)nc(NCc3ccccc3)n2)c2cccnc12
[3]
  Emax: 31%
[4]
  EC50: 95.5 nM
[1]
  pKb: 4.92

## O=C(Nc1nc(-c2ccc3c(c2)OCCO3)cs1)c1csnn1
[2]
  Activity: Active

## Nc1nc(NCc2ccccc2)nc(-c2ccc(F)c(F)c2)n1
[3]; [25]
  Emax: 68.8%
[4]
  EC50: 91.2 nM
[1]
  pKb: 5.69

## O=C1N[C@H](c2cccc([N+](=O)[O-])c2)c2c(-c3ccco3)n[nH]c21
[3]; [25]
  Emax: 60.3%
[4]
  EC50: 107 nM
[1]
  pKb: 4.42

## COc1ccc(-c2nc(N)nc(NCc3ccccc3)n2)c(CO)c1
[1]
  pKb: 4.43

## O=C1CN=C(c2ccccc2Cl)c2cc([N+](=O)[O-])ccc2N1
[5]
  Activity: inactive
[6]
  Activity: inactive

## O=C1N[C@H](c2ccccc2[N+](=O)[O-])c2c(-c3ccccc3)n[nH]c21
[3]; [25]
  Emax: 50.8%
[4]
  EC50: 186 nM
[1]
  pKb: 5.48

## OC1CCC(Nc2nc(-c3ccccc3)nc3[nH]ccc23)CC1 (stereo not drawn)
[1]
  pKb: 6.2

## Nc1nc(NCc2ccccc2F)nc(-c2cccc(F)c2N)n1
[1]
  pKb: 4.11

## Nc1nc(NCc2ccccc2)nc(-c2cc(F)cc(F)c2)n1
[7]
  Emax: 1.24%
[8]
  Emax at 10 µM: 1.11%
[9]
  EC50: 102 nM
[3]; [25]
  Emax: 70.7%
[10]
  Emax at 10 µM: 1.41%
[11]
  Emax at 10 µM: 1.38%
[4]
  EC50: 110 nM
[12]
  Emax at 10 µM: 1.49%
[13]
  Emax at 10 µM: 1.63%
[14]
  EC50: 141 nM
[15]
  EC50: 105 nM
[16]
  EC50: 324 nM
[17]
  EC50: 141 nM

## Nc1nc(NCc2cccc(F)c2)nc(-c2cccc(F)c2N)n1
[1]
  pKb: 3.88

## Nc1nc(NCc2cccc(F)c2)nc(-c2ccc(F)cc2N)n1
[1]
  pKb: 3.68

## Nc1nc(-c2ccc(Cl)c(Cl)c2)c(-c2ccncc2)s1
[1]
  pKb: 7.51

## COc1ccc(CNc2nc(N)nc(-c3ccccc3CO)n2)cc1
[1]
  pKb: 4.35

## Nc1nc(NCc2ccccc2)nc(-c2ccc(CO)cc2)n1
[1]
  pKb: 4.93

## Nc1nc(NCc2ccccc2F)nc(-c2ccc(F)cc2N)n1
[1]
  pKb: 4.23

## Nc1nc(NCCCCc2ccccc2)nc(-c2ccccc2CO)n1
[1]
  pKb: 5.82

## O=C1CN=C(c2ccccc2)c2cc(Cl)ccc2N1
[5]
  Activity: inactive
[6]
  Activity: inactive

## Nc1nc(NCc2cccc(F)c2)nc(-c2ccc(F)c(F)c2CO)n1
[1]
  pKb: 4.01

## COc1cc([C@H]2NC(=O)c3[nH]nc(-c4ccco4)c32)ccc1O
[3]; [25]
  Emax: 46.9%
[4]
  EC50: 158 nM
[1]
  pKb: 5.17

## Nc1nc(NCCCc2ccccc2)nc(-c2ccccc2CO)n1
[1]
  pKb: 5.75

## CC(=O)c1cccc(-c2nc(N)nc(Nc3ccc(C)cc3)n2)c1
[3]; [25]
  Emax: 67.3%
[4]
  EC50: 57.5 nM
[1]
  pKb: 6.31

## O=C1CN=C(c2ccccc2F)c2cc(Cl)ccc2N1
[5]
  Activity: inactive
[6]
  Activity: inactive

## CCCCNc1c(C(=O)OCC)c(C)nc2c1cnn2CC
[1]
  pKb: 5.2

## Nc1nc(NCc2cccc(F)c2)nc(-c2cc(F)c(F)cc2N)n1
[1]
  pKb: 4.66

## Nc1nc(NCc2ccccc2)nc(-c2ccc(F)c(F)c2CO)n1
[1]
  pKb: 3.84

## Nc1nc(NCCc2ccccc2)nc(-c2ccccc2CO)n1
[1]
  pKb: 5.43

## COc1ccc(-c2csc(NC(=O)CSc3nc[nH]n3)n2)cc1OC
[18]
  EC50: 6.31 µM
HEK293T [19]
  Activity: Active
[2]
  EC50: 501 nM
[20]
  Emax: 1.5%
[21]
  Emax: 2.2%
HEK293T [22]
  Activity: Active
[23]
  Activity: inactive
HEK293T [24]
  Activity: Active

## Nc1nc(NCc2ccccc2)nc(-c2ccccc2N)n1
[3]; [25]
  Emax: 50.2%
[4]
  EC50: 63.1 nM
[1]
  pKb: 5.22
